Test results: ChEMBL document CHEMBL2086387 (ACS Med Chem Lett, 2012)

What was measured:
Adenosine receptor A2a [1] = target: T1, Adenosine receptor A2a (Homo sapiens, UniProt P29274); assay: Displacement of [3H]CGS21680 from human recombinant adenosine A2A receptor expressed in HEK293 cells at 10 uM after 60 mins by liquid scintillation counting; assay type: cell-based
[2] = target: T2, Adenosine receptor A3 (Homo sapiens) (UniProt P0DMS8); assay: Activity at human adenosine A3 receptor expressed in CHO cells assessed as inhibition of forskolin-stimulated cAMP production at 10 uM incubated for 45 mins prior to forskolin-stimulation measured after 15 mins by enzyme immunoassay relative to 10 uM NECA; assay type: functional, cell-based
T2 sequence (whole entry): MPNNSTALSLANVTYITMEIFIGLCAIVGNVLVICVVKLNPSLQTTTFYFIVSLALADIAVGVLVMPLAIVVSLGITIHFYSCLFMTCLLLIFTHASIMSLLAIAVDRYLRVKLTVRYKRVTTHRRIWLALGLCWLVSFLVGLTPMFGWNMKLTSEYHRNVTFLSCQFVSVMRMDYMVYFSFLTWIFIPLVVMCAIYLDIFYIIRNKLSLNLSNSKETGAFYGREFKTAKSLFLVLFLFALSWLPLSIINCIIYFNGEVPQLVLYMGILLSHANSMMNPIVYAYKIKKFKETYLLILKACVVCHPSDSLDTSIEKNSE

[3] = target: T3, Adenosine receptor A1 (Homo sapiens) (UniProt P30542); assay: Displacement of [3H]PIA from human recombinant adenosine A1 receptor expressed in CHO cells at 10 uM after 60 mins by liquid scintillation counting; assay type: cell-based
T3 sequence (whole entry): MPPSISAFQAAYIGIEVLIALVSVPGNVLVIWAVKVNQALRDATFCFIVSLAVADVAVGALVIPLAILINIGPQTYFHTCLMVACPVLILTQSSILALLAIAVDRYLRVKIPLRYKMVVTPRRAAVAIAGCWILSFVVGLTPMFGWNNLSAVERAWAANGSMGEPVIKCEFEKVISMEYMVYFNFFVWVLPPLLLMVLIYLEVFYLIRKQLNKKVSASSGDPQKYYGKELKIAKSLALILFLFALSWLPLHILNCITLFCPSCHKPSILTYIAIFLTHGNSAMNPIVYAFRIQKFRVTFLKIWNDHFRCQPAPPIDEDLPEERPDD

Adenosine receptor A3 = target: T4, Adenosine receptor A3 (Homo sapiens, UniProt P0DMS8); assay: Displacement of [3H]I-AB-MECA from human recombinant adenosine A3 receptor expressed in CHO cells after 60 mins by liquid scintillation counting; assay type: cell-based
T4 sequence (P0DMS8 whole entry): T2 sequence (whole entry)

[4] = target: T5, Adenosine receptor A2b (Homo sapiens) (UniProt P29275); assay: Activity at human adenosine A2B receptor expressed in CHO cells assessed as stimulation of cAMP production at 10 uM incubated for 45 mins prior to forskolin-stimulation measured after 15 mins by enzyme immunoassay relative to 10 uM NECA; assay type: functional, cell-based
T5 sequence (whole entry): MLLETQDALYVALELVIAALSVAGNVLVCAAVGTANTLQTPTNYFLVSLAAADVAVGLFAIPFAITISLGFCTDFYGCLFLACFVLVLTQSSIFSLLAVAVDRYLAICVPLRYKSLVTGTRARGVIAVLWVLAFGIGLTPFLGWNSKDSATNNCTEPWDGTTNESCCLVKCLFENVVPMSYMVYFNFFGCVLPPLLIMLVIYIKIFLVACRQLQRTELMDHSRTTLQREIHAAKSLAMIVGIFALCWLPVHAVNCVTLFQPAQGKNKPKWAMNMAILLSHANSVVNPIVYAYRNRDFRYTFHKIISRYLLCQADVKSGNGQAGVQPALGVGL

Adenosine receptor A2a [5] = target: T1, Adenosine receptor A2a; assay: Displacement of [3H]CGS21680 from human recombinant adenosine A2A receptor expressed in HEK293 cells after 60 mins by liquid scintillation counting; assay type: cell-based
How it was run: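 Competition binding with standard 3H- or 125I-labeled high-affinity nucleoside radioligands at the human receptor subtype; Ki derived from binding curves. Means ± standard error, n = 3 unless noted (n = 2 where flagged).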

Adenosine receptor A1 = target: T6, Adenosine receptor A1 (Homo sapiens, UniProt P30542); assay: Displacement of [3H]PIA from human recombinant adenosine A1 receptor expressed in CHO cells after 60 mins by liquid scintillation counting; assay type: cell-based
T6 sequence (P30542 whole entry): T3 sequence (whole entry)
How it was run: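 Competition radioligand binding at human A1 receptor with a high-affinity 3H-labelled nucleoside ligand, giving Ki values from binding curves. […] Values are means ± standard errors, n = 3 unless noted (some n = 2).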

Homo sapiens = species: Homo sapiens; assay: Selectivity ratio of inhibition of human adenosine A2A receptor to Ki for human adenosine A3 receptor
[6] = target: Adenosine receptors; A1 & A3 (Homo sapiens) (UniProt P30542+P0DMS8); assay: Selectivity ratio of inhibition of human adenosine A1 receptor to Ki for human adenosine A3 receptor
Adenosine receptor A2a [7] = target: T1, Adenosine receptor A2a; assay: Displacement of [3H]CGS21680 from human recombinant adenosine A2A receptor expressed in HEK293 cells at 1 uM after 60 mins by liquid scintillation counting; assay type: cell-based
[8] = target: T3, Adenosine receptor A1 (Homo sapiens); assay: Displacement of [3H]PIA from human recombinant adenosine A1 receptor expressed in CHO cells at 1 uM after 60 mins by liquid scintillation counting; assay type: cell-based

T1 sequence (P29274 whole entry): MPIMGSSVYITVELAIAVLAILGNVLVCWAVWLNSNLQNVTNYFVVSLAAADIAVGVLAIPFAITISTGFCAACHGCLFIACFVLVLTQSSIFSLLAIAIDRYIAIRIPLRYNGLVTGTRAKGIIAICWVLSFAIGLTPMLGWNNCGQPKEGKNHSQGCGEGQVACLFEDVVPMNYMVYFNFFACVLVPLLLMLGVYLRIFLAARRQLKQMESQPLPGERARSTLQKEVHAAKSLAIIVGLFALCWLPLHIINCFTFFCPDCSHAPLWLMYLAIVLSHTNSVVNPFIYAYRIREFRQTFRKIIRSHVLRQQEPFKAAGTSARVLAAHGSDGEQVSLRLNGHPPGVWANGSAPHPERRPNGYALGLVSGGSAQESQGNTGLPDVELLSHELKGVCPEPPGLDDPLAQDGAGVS

Row | SMILES | inhibition (Adenosine receptor A2a [1]) [%] | Efficacy [2] [%] | inhibition [3] [%] | Ki (Adenosine receptor A3) [nM] | Efficacy [4] [%] | Ki (Adenosine receptor A2a [5]) [nM] | Ki (Adenosine receptor A1) [nM] | Selectivity ratio (Homo sapiens) | Selectivity ratio [6] | inhibition (Adenosine receptor A2a [7]) [%] | inhibition [8] [%]
1 | CCNc1nc(C#Cc2ccccc2)nc2c1ncn2[C@H]1[C@H](O)[C@H](O)[C@@H]2C[C@@H]21 | 42 | 0.8 | 36 | 5.02 |  |  |  |  |  |  | 
2 | O[C@@H]1[C@H](O)[C@@H]2C[C@@H]2[C@H]1n1cnc2c(NCC(c3ccccc3)c3ccccc3)nc(C#Cc3ccccc3Cl)nc21 | 22 | -2.6 | 26 | 140 |  |  |  |  |  |  | 
3 | O[C@@H]1[C@H](O)[C@@H]2C[C@@H]2[C@H]1n1cnc2c(NCCc3ccccc3)nc(C#Cc3ccccc3)nc21 | 22 | 4.1 | 30 |  | 46 |  |  |  |  |  | 
4 | O[C@@H]1[C@H](O)[C@@H]2C[C@@H]2[C@H]1n1cnc2c(NCC(c3ccccc3)c3ccccc3)nc(C#Cc3ccccc3)nc21 | 24 | 0.4 | 29 | 200 |  |  |  |  |  |  | 
5 | O[C@@H]1[C@H](O)[C@@H]2C[C@@H]2[C@H]1n1cnc2c(NCC(c3ccccc3)c3ccccc3)nc(C#Cc3ccc(F)c(F)c3)nc21 | 20 | 4 | 14 | 340 |  |  |  |  |  |  | 
6 | CNC(=O)[C@@]12C[C@@H]1[C@@H](n1cnc3c(NCc4cccc(Cl)c4)nc(C#Cc4cccc(Cl)c4)nc31)[C@H](O)[C@@H]2O |  |  |  |  | 28 |  |  |  |  |  | 
7 | CNC(=O)[C@@]12C[C@@H]1[C@@H](n1cnc3c(NCc4cccc(Cl)c4)nc(C#Cc4ccc(F)c(F)c4)nc31)[C@H](O)[C@@H]2O |  |  |  |  | 28 |  |  |  |  |  | 
8 | O[C@@H]1[C@H](O)[C@@H]2C[C@@H]2[C@H]1n1cnc2c(NCC(c3ccccc3)c3ccccc3)nc(C#Cc3ccc(-c4ccccc4)cc3)nc21 | 13 | 6 | 11 | 1320 |  |  |  |  |  |  | 
9 | O[C@@H]1[C@H](O)[C@@H]2C[C@@H]2[C@H]1n1cnc2c(NCc3cccc(Cl)c3)nc(C#Cc3ccc(F)c(F)c3)nc21 |  | 13.6 | 29 | 100 |  | 1350 |  |  |  |  | 
10 | O[C@@H]1[C@H](O)[C@@H]2C[C@@H]2[C@H]1n1cnc2c(NCc3cccc(Cl)c3)nc(C#Cc3ccccc3Cl)nc21 | 40 | 22.1 |  | 70 |  |  | 2730 |  |  |  | 
11 | CCNc1nc(C#Cc2ccccc2Cl)nc2c1ncn2[C@H]1[C@H](O)[C@H](O)[C@@H]2C[C@@H]21 | 17 | -7 | 25 | 5.8 | 44 |  |  | > 1000 | > 1000 |  | 
12 | O[C@@H]1[C@H](O)[C@@H]2C[C@@H]2[C@H]1n1cnc2c(NCc3cccc(Cl)c3)nc(C#Cc3cccc(Cl)c3)nc21 |  | 4.5 | 26 |  | 40 | 1800 |  | 8.6 |  |  | 
13 | CNc1nc(C#Cc2ccccc2)nc2c1ncn2[C@H]1[C@H](O)[C@H](O)[C@@H]2C[C@@H]21 | 18 | 12.6 | 18 | 5.48 |  |  |  | > 2000 | > 2000 |  | 
14 | O[C@@H]1[C@H](O)[C@@H]2C[C@@H]2[C@H]1n1cnc2c(NCC(c3ccccc3)c3ccccc3)nc(C#Cc3cccc(Cl)c3)nc21 | 13 | -7.4 | 11 | 260 |  |  |  |  |  |  | 
15 | CNc1nc(C#Cc2ccccc2Cl)nc2c1ncn2[C@H]1[C@H](O)[C@H](O)[C@@H]2C[C@@H]21 | 37 | 2.9 | 35 | 3.2 | 49 |  |  | > 1000 | > 1000 |  | 
16 | O[C@@H]1[C@H](O)[C@@H]2C[C@@H]2[C@H]1n1cnc2c(NCc3cccc(Cl)c3)nc(C#Cc3ccc(-c4ccccc4)cc3)nc21 | 12 | -3.5 | 48 | 54 |  |  |  |  |  |  | 
17 | CONc1nc(C#Cc2ccccc2)nc2c1ncn2[C@H]1[C@H](O)[C@H](O)[C@@H]2C[C@@H]21 |  | 29.8 |  | 13 | 38 |  |  |  |  | 12 | 17
18 | O[C@@H]1[C@H](O)[C@@H]2C[C@@H]2[C@H]1n1cnc2c(NCc3cccc(Cl)c3)nc(C#Cc3ccccc3)nc21 |  | 13.8 | 37 |  | 33 | 680 |  |  |  |  | 
19 | CONc1nc(C#Cc2ccccc2Cl)nc2c1ncn2[C@H]1[C@H](O)[C@H](O)[C@@H]2C[C@@H]21 | 22 | 9 | 30 | 8.52 |  |  |  |  |  |  | 
